Screens deposited in PubChem BioAssay by several laboratories.
This is a sample that favours compounds with a hit; in the whole collection about 3.9% have one here.
STAT1 act – STAT1 signaling activators, primary screen, cell-based, HTS, luciferase reporter | NIH 3T3 STAT1-luciferase reporter, IFN-gamma, luminescence; 100% = IFN-gamma alone, no compound | activation (% of control), % at 5.5 µM | hit rate 2.6% among 200,000;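 active = activation above the screen-wide mean activation plus 3 SD, cut at about 130% in these data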
FLuc inh counter – firefly luciferase enzyme inhibitors, primary screen, artefact control for luciferase-based inhibitor screens, biochemical, luminescence, ATPLite; Luciferin 4-monooxygenase (Photinus pyralis), P08659; 10 min; inhibition, % at 10 µM; hit rate 1.5% among 200,000; AID 1006, 2008;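 active = inhibition above about 50% when tested at 10 µM, limit read from the data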
APP 5'UTR act – activators of APP 5'UTR luciferase reporter, primary screen, SH-SY5Y cells; hit rate 1% among 190,000; activation, % at 2 µM; SH-SY5Y APP 5'UTR luciferase reporter, luminescence; zero percent = DMSO vehicle wells;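 active = activation above a set limit, based on mean plus 3 SD of controls, cut at about 140% in these data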
FLuc stim CS – FLuc activators, initial screening, artefact control for FLuc-dependent activation tests, biochemical, ATPlite luminescence. Luciferin 4-monooxygenase (Photinus pyralis), P08659. ATPlite luciferase biochemical, 10 min; 0 = ATP-free wells, 1 = DMSO control. activation factor at 10 µM. 200,000 tested, under 10 active;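 active = luciferase activation factor, scaled between plate controls, of at least 2 with compound at 10 µM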
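Material: Luciferase/luciferin reagent mix | Doses: Test compounds dosed from 2 mM stocks in 100% DMSO | Timing: 10 min incubation after luciferase reagent addition, room temperature | Measured by: Luminescence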
NF-kB neuron act – activators of NF-kB expression in neurons, primary screen, cell-based, HTS. human neuronal cells, NF-kB reporter expression; hits give high values. fold change at 12.5 µM. hit rate 1.6% among 190,000. AID 1239, 2008; in the data active = fold change above about 3.3
Rad51 HR inh – human RAD51 strand exchange inhibitors, primary screen, biochemical, fluorescence; hRad51 DNA strand exchange, fluorescence dequenching; hit rate 0.085% among 200,000; inhibition, % at 10 µM; AID 1385, 2008;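 active = inhibition above 40% at the single screening dose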
Target sequence (Q06609 whole entry, looked up): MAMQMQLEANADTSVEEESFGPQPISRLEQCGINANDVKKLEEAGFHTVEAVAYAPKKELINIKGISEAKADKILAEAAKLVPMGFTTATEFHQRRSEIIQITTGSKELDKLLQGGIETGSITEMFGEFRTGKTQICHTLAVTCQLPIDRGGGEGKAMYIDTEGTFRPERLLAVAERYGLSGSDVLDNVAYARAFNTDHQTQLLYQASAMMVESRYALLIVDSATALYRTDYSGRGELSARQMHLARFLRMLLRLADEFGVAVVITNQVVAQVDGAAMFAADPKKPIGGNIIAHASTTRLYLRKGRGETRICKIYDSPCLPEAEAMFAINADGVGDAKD
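Material: Human Rad51 nucleoprotein filaments preassembled on unlabelled ssDNA | Also added: Labelled 47-mer dsDNA for strand exchange | Dosing: Single dose, 10 µM final compound | Schedule: 30-min compound preincubation and 15-min exchange, both room temperature | Technique: Fluorescence dequenching at 485/520 nm | Measure: Percent inhibition relative to plate controls and blanks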
A number is an active result; i = inactive; nt = no result given.

SMILES | STAT1 act | FLuc inh counter | APP 5'UTR act | FLuc stim CS | NF-kB neuron act | Rad51 HR inh
O=C(Nc1ccc2c(c1)OCCO2)c1c(F)cccc1F | i | i | i | i | 4 | i
O=C1C2C(C(=O)N1c1ccccc1)N1CCCN1C2c1ccccc1 (stereo not drawn) | i | i | i | i | i | i
Cc1cc(N2CCOCC2)n2ncc(-c3ccc(Cl)cc3)c2n1 | nt | nt | nt | nt | nt | i
O=C(O)c1cccc(Nc2nc(Nc3ccccc3)nc(N3CCCC3)n2)c1 | i | i | i | i | i | i
O=C(COC(=O)c1ccco1)Nc1ccc2c(c1)OCCO2 | i | 69 | i | i | i | i
COc1ccc(/C(=C/Nc2cccc(Br)c2)C(C)=O)cc1OC | i | i | i | i | i | i
C/C(O)=C(/C=NCC(=O)O)C(=O)Nc1nccs1 | i | i | i | i | i | i
Cc1c(-c2ccc(Cl)cc2)oc(=O)c2c(N)n(-c3ccccc3)nc12 | i | i | i | i | i | i
CC(=O)NCCOc1ccc2oc3ccccc3c2c1 | 130 | i | i | i | i | i
Cc1ccc(-c2nc3cc(N)ccc3o2)cc1 | i | 89 | i | i | 5.4 | nt
O=C(NCc1n[nH]c(=S)n1-c1ccc(Cl)c(Cl)c1)c1ccc(S(=O)(=O)N2CCOCC2)cc1 | i | i | i | i | i | i
O=c1oc2ccccc2cc1-c1csc(NN=C2CCCCC2)n1 | i | i | i | i | i | i
c1ccc2oc(SCc3nc4ccccc4s3)nc2c1 | 138.6 | i | i | i | i | i
COc1ccc2nc(/N=C(\N)NC(=O)C(C)(C)C)nc(C)c2c1 | 129 | i | i | i | i | i
COc1ccc(C(=O)NCc2ccc3c(c2)CCO3)cc1 | nt | nt | nt | nt | nt | i
CC(=O)c1c(C)[nH]c(C(=O)Nc2nccs2)c1C | 133 | i | i | i | i | i
Cc1cc(N)ccc1N1CCCC1 | i | i | i | i | i | 60.4
Cc1nc(Nc2ccncc2)c2oc3ccccc3c2n1 | i | i | i | i | i | i
Cc1cc(N2CCC(C)CC2)n2ncc(-c3ccccc3)c2n1 | 132 | i | 194 | i | i | i
O=C1CC2(CCCCC2)Oc2ccccc21 | nt | nt | nt | nt | nt | i
CCCCC1=NN2CCS(=O)(=O)N=C2S1 | i | i | i | i | i | i
C1CCN=C(Nc2nc3c(s2)CCCC3)CC1 | 131 | i | i | i | i | i
Cc1ccc2nc(-c3ccc(NC(=O)CN4CCN(C(=O)c5ccco5)CC4)cc3)sc2c1 | i | i | 149 | i | 4.4 | i
Cc1ccc(S(=O)(=O)N2CCCOC2CNC(=O)C(=O)NCc2ccncc2)cc1 (stereo not drawn) | i | i | i | i | i | i
COC(=O)C1=C(C)NC(C)=C(C(=O)OC)C1c1ccc(N(C)C)cc1 | i | i | i | i | 3.7 | i
SMILES | STAT1 act | FLuc inh counter | APP 5'UTR act | FLuc stim CS | NF-kB neuron act | Rad51 HR inh
Cc1cc(SCC(=O)c2ccccc2)n2ncc(-c3ccccc3)c2n1 | nt | nt | nt | nt | nt | i
COc1ccc(Cc2nc(-c3ccccn3)no2)cc1 | i | i | i | i | i | i
Cc1ccc(N=Nc2c(N)nn3c(N)c(C#N)c(C)nc23)cc1 | 129 | i | i | i | i | i
NC(=O)C(=O)N/N=C1\CCc2ccccc21 | 131.3 | i | i | i | i | i
CCc1nnc(NC(=O)CSc2nc3c(cc2C#N)CCC3)s1 | i | i | i | i | i | i
COc1ccccc1-n1c(SCC(=O)c2ccc(O)cc2O)nc2cc([N+](=O)[O-])ccc21 | i | i | i | i | i | i
CCOC(=O)c1c(CSC(=N)N)n(-c2ccccc2)c2cc(Br)c(OC(C)=O)cc12 | nt | nt | nt | nt | nt | i
O=C(/C=C/c1ccccc1)N1CCC(c2ccccc2)C1 (stereo not drawn) | 137 | i | 141 | i | 4.4 | i
O=C1NC(c2ccccc2Cl)Nc2ccccc21 (stereo not drawn) | i | i | i | i | i | i
COc1ccc(/C=C(\C#N)C(=O)OCC(=O)Nc2ccc(-c3nc4ccc(C)cc4s3)cc2)cc1 | i | i | 184 | i | 4.5 | i
O=[N+]([O-])c1ccc2nc(-c3ccc(Cl)cc3)n(OCc3ccccc3)c2c1 | 129 | i | nt | i | 4.5 | nt
NC(=O)c1cc2ccccc2o/c1=N/NC(=O)c1cccs1 | 134 | i | i | i | i | i
O=C(Nc1nsc(-c2ccccc2)n1)c1cccs1 | 147.9 | 79.4 | 149.2 | i | 4.16 | i
O=c1oc(-c2ccco2)nc2ccccc12 | i | i | i | i | i | i
COc1ccccc1S(=O)(=O)CC(O)COc1ccc(C#N)cc1 (stereo not drawn) | i | i | i | i | i | i
C(=N\Nc1nccc(-c2cccnc2)n1)/c1ccccc1 | nt | nt | nt | nt | nt | i
CC(=O)NCCNC(=O)c1ccc(CSc2ccc(Cl)cc2)cc1 | 141.6 | i | 146.7 | i | i | i
CC(C)CN(C)C(=O)CC1C(=O)NCCN1C (stereo not drawn) | i | i | i | i | i | i
N#C/C(=C/c1ccc(N2CCCCCC2)o1)c1ccc(Cl)cc1 | i | i | i | i | 3.44 | i
CCN(CC)S(=O)(=O)c1cc(C(=O)Nc2ccccc2C(=O)O)ccc1OC | i | 59.3 | i | i | i | i
O=C(/C=C/Nc1ccccc1Br)c1ccccn1 | i | 97.4 | i | i | i | i
CNc1cnn(-c2ccc(C)cc2)c(=O)c1Cl | 128.8 | i | i | i | i | i
COC(=O)C1(CC2CC(c3ccccc3)=NO2)CCN(C(=O)OC(C)(C)C)CC1 (stereo not drawn) | nt | nt | nt | nt | nt | i
COc1ccc(C2c3ccc(O)cc3Oc3ncn4nc(-c5ccncc5)nc4c32)cc1OC (stereo not drawn) | nt | nt | nt | nt | nt | i
CCOC(=O)C(C)On1c(-c2ccc(Cl)cc2)nc2ccc([N+](=O)[O-])cc21 (stereo not drawn) | 133 | i | i | i | 5.8 | i
SMILES | STAT1 act | FLuc inh counter | APP 5'UTR act | FLuc stim CS | NF-kB neuron act | Rad51 HR inh
N#Cc1cn(-c2ccccc2)nc1-c1ccc2c(c1)OCCO2 | 146 | i | i | i | i | i
CCC(CO)Nc1ncnc2c1cnn2-c1ccc(Cl)cc1 (stereo not drawn) | 147 | i | 162 | i | i | i
COc1ccc(Nc2ncnc3ccccc23)cc1 | 129 | i | i | i | i | i
O=C(NCCCc1ccccc1)c1ccccc1 | 129 | i | i | i | i | i
C=CCNc1nc(Nc2ccccc2F)nc(OCC)n1 | 142 | i | i | i | i | i
C/C(=N\NC(=O)COc1ccc(C(C)(C)C)cc1)c1ccccc1 | i | i | i | i | i | i
CCC1=NN(C(=O)CCc2ccc3c(c2)OCO3)C(O)(C(F)(F)F)C1 (stereo not drawn) | i | i | i | i | i | i
COc1ccc(S(=O)(=O)N2CCCC(C(F)(F)F)C2)cc1 (stereo not drawn) | i | i | i | i | i | i
O=C(OCC(=O)c1c[nH]c2ccccc12)C1=COCCO1 | 129 | i | i | i | i | i
CCCCc1ccc(NC(=O)C2CCCO2)cc1 (stereo not drawn) | 130 | i | i | i | i | i
